In ChEMBL document CHEMBL4513216, “Probing the Open Global Health Chemical Diversity Library for Multistage-Active Starting Points for Next-Generation Antimalarials” (ACS Infect Dis, 2020):

Experiment: Toxicity liver stage against HepG2, at 10uM
Type: cell-based
Design: test concentration 10 uM, cell line HepG2-A16-CD81EGFP
Conditions: human, HepG2-A16-CD81EGFP cells; read-out: INHIBITION
In short: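 Uninfected HepG2-A16-CD81EGFP cells, 3 × 10^3 per well, 1536-well, plated on prespotted compound at 10 μM final, parasite-free screening media added to match infected plates; puromycin 10 μM positive, DMSO 0.5% negative; run in parallel with 48 h PbLuc assay at 37 °C, 5% CO2; viability by CellTiter-Glo luminescence, normalized to controls.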

Row | SMILES | cytotoxicity at 10 µM
1 | CC(C)(C(=O)N1CCC(CS(N)(=O)=O)CC1)c1ccccc1F | 6.03%
2 | CN(C)c1nccc(CNS(=O)(=O)c2ccc(F)c(Cl)c2)n1 | -140%
3 | CCc1ncc2c(n1)CN(C(=O)CNC(=O)C(C)C)C2 | 7.28%
4 | Cc1ccoc1C(=O)N1CCCc2c(c(=O)n(C)n2C)C1 | 11.7%
5 | COc1ncccc1N(C)C(=O)Cn1cc(-c2ccccc2)nn1 | -1.11%
6 | CCn1nc2c(cc1=O)CN(Cc1nc(C)c3ccccc3n1)CC2 | -9.35%
7 | CCS(=O)(=O)N1CCc2c(COCCN(C)C)cncc2C1 | -104%
8 | CC1(C)CCN1C(=O)c1cc(F)cc2[nH]cnc12 | -7.09%
9 | Cc1ccn(-c2ccc(N3CCCN(Cc4ccccc4)CC3)nn2)n1 | 9.31%
10 | c1ccc(COCCN2CCc3[nH]cnc3C2c2ccco2)cc1 (centres undefined) | -2.01%
11 | CCc1noc(CN2CCCC2C(=O)OCc2ccccc2)n1 (centres undefined) | -1.57%
12 | Cc1csc2c(=O)n3c(nc12)CCN(C(=O)c1ccnn1C)CC3 | -9.35%
13 | CCc1cnc(N2C[C@H](OCc3csc(C)n3)[C@H]3COC[C@H]32)nc1 | -2.51%
14 | COc1cccc(CN(Cc2ccco2)Cc2[nH]cnc2C)c1 | 3.77%
15 | CCCOc1ccc(C(=O)N2CC[C@@H]3CC[C@H](C2)N3)cc1Cl | -6.94%
16 | CCN(CC1CCOC1)C(=O)NCc1nnc2n1CCCCC2 (centres undefined) | -0.43%
17 | CCCN1CCc2nc(N3CCOCC3)nc(NC(C)C)c2C1 | -111%
18 | Cc1cc(=O)n2nc(Oc3ccc(F)c(F)c3)sc2n1 | -15.8%
19 | O=C(C1CC1)N1CCC(Nc2nc(O)cc(-c3ccsc3)n2)CC1 | 5.29%
20 | O=C(CCC(=O)N1CCC(OCc2cccnc2)CC1)c1ccccc1 | -3.33%
21 | O=C(CCn1cccc1)NCc1ccc(CN2CCCCCC2)o1 | -5.2%
22 | Cc1cnn(C2CN(CC(=O)NCCc3ccccc3)C2)c1 | -0.956%

Row | SMILES | cytotoxicity at 10 µM
23 | COc1ccc(C(=O)N2C[C@@H](CN3CCCC3)[C@@H](CO)C2)c(C)c1 | -7.21%
24 | Cc1ccc(-n2nnc(C(=O)Nc3cc(C)nn3C)c2C2CC2)cc1 | 0.888%
25 | COc1ccc(S(=O)(=O)NCCC(O)c2cc(C)oc2C)c(C)c1 (centres undefined) | -0.165%
26 | COc1c(C2CCCN2C(=O)c2cnc[nH]2)c(C)nn1C (centres undefined) | -1.68%
27 | O=c1[nH]c2c(c(=O)n1C1CCCCC1)CCC2Nc1ccccc1Cl (centres undefined) | -10.4%
28 | O=C(O)c1ccc(CNC(=O)C2CCN(C(=O)C3CCC3)CC2)s1 | 0.993%
29 | Cc1ccc(N2Cc3cnn(Cc4ccc(F)cc4)c3C2)nn1 | 0.209%
30 | CNC(=O)c1cc(NC(=O)NC(C)CCc2cccn2C)ccc1F (centres undefined) | -2.01%
31 | Cc1noc(C(C)C)c1C(=O)NCC(c1cccs1)N(C)C (centres undefined) | -14.5%
32 | CN(C)C(C(=O)N1CCCC1)c1ccccc1F (centres undefined) | 7.35%
33 | Cc1ccc(C(=O)NS(=O)(=O)c2ccccc2F)c(=O)[nH]1 | -5.53%
34 | CCC(=O)Nc1cccc(OCC(=O)N(C)Cc2ccon2)c1 | 5.37%
35 | Cc1noc(C)c1CN(C)C(=O)CCOc1ccc(Cl)cc1 | -2.51%
36 | O=C(CCCc1ccccn1)N1CCC(Nc2cccnn2)CC1 | -9.73%
37 | CCS(=O)(=O)N1C[C@@H](c2nnc(C)o2)C[C@H]2OCC[C@H]21 | 1.36%
38 | c1cc2n(n1)CC(CNCc1ccc(OC3CCCC3)nc1)CN2 (centres undefined) | -5.17%
39 | CC(=O)C(C)CC(=O)N(Cc1cccc(C)c1)C(C)C (centres undefined) | -3.73%
40 | CCCNC(=O)c1cc(-c2cnc(N3CCCC3)nc2)cn1C | -54.6%
41 | CC(Cn1ccnc1)NCc1csc2c1CCCC2 (centres undefined) | -3.37%
42 | CS(=O)(=O)N1CCN(C(=O)Cn2ccc3c(Cl)cccc32)CC1 | 20.6%
43 | Cc1cccc(CN2CCCC(O)(CNCCN3CCCCC3)C2=O)c1 (centres undefined) | 1.02%
44 | CC(CNC(=O)c1ccc(Cl)cc1I)N1CCCC1 (centres undefined) | -5.69%

Row | SMILES | cytotoxicity at 10 µM
45 | CCN(CCC(=O)OC)C(=O)c1cccc(Cn2nc(C)cc2C)c1 | 7.59%
46 | CC(C)NC(=O)N1CCC2(CC(=O)N(c3ccsc3)C2)C1 (centres undefined) | -7.99%
47 | Cc1cc(CN(Cc2cccs2)CC2CCCO2)no1 (centres undefined) | 2.86%
48 | Cc1ccc(N(C)C2CCCN(C(=O)Nc3ccc(F)cc3F)C2)cc1 (centres undefined) | -8.19%
49 | COc1cccc(N2CCC(CNC(=O)CN3CSCC3=O)C2)c1 (centres undefined) | 0.342%
50 | COc1nc2c(cc1C(=O)NCc1noc(Cc3cccs3)n1)CCC2 | -6.36%
51 | Cc1cc(N2CCN(C(=O)c3cn(C)c4ccccc34)CC2)nc(C)n1 | -1.96%
52 | O=C(C1CCCN(Cc2cccc(F)c2)C1)N1CCc2sccc2C1 (centres undefined) | -0.23%
53 | O=C(NCCc1cccc(O)c1)NC1CCN(c2ccccc2)C1=O (centres undefined) | 5.68%
54 | CC(C)c1nn(C)cc1CNCc1cccnc1N(C)C | -1.96%
55 | Cc1cccc(OCC(=O)N2CCN(C3CCOC3=O)CC2)c1C (centres undefined) | -15%
56 | Cc1ncc2c(n1)CCCC2NC(=O)c1ccccc1C(=O)O (centres undefined) | -11.7%
57 | Cn1ccnc1COc1ccc(CO)cc1 | -5.05%
58 | Cc1cc(CNC2CCCN(Cc3noc(C4CC4)n3)C2)on1 (centres undefined) | -17.7%
59 | CC(C)Oc1cccc(F)c1C(C(=O)O)N(C)Cc1ccon1 (centres undefined) | -33.5%
60 | CN(C)c1ccc(C(=O)Nc2ccn(Cc3ccccn3)n2)cn1 | -0.677%
61 | COCCNC(=O)[C@H]1C[C@@H]2CCN(Cc3nccs3)C[C@H]2O1 | -68.2%
62 | Cc1nc(C2CCCN2Cc2cc(=O)n(C)c(=O)n2C)no1 (centres undefined) | -0.222%
63 | N#Cc1ccc(N2CCN(c3ncccn3)CC2)c(C(F)(F)F)c1 | 36.3%
64 | C=C(C)CN1CCN(Cc2cnc(-c3ccc(OC)cc3)nc2)CC1 | -3.41%
65 | Cc1nn(-c2ccccc2)c(C)c1CNC(=O)NC1CC(=O)N(C)C1 (centres undefined) | -2.17%
66 | COc1ccc(CN(Cc2cncn2C)CC2CCCO2)cc1OC (centres undefined) | -3.06%

Row | SMILES | cytotoxicity at 10 µM
67 | Cc1ccc(CC(=O)N2CCCn3nnc(Cn4cccn4)c3C2)cc1 | 9.58%
68 | COc1ccc(N2CCC(N(C)C(=O)Nc3ccncc3)CC2)cc1 | 3.12%
69 | Cc1oc(C)c(C(=O)N2CCCN(c3nccs3)CC2)c1C | 1.53%
70 | COCCCNC(=O)Nc1ccc(-n2cncn2)c(C(F)(F)F)c1 | -6.98%
71 | CCCc1nnc(N2CCC(N3CCCC(O)C3)CC2)o1 (centres undefined) | 13.6%
72 | COCC(=O)Nc1ccccc1-c1ccc(=O)n(C)n1 | 4.51%
73 | O=C(c1cncc(N2CCC3(CCNCC3)CC2)n1)N1CCCC1 | -14.6%
74 | CCc1ccc(S(=O)(=O)Nc2cnc(N3CCOCC3)nc2)cc1 | -7.72%
75 | O=C(NCC1CCN(C(=O)c2ccoc2)CC1)c1ccccc1Br | -12.3%
76 | Cc1cc(C)c(Cn2cncn2)cc1CN1CC[C@H](CO)[C@@H](O)C1 | -5.42%
77 | CCCN1CC[C@@H]2OC[C@H](C(=O)Nc3cccnc3)C[C@@H]2C1 | 5.7%
78 | COc1nccc(N2CC[C@@H](N3CCCCCC3)[C@H](O)C2)c1C#N | -152%
79 | O=C1NC2(CCN(CC3CC3)CC2)CC1c1ccccc1 (centres undefined) | -7.64%
80 | O[C@H]1[C@H](n2cc(-c3ccccc3)nn2)c2ccccc2C12CCNCC2 | 7.62%
81 | Cn1[nH]c(CNc2cccc(Cl)c2)nc1=O | -0.165%
82 | CCOC(=O)[C@]12CCCN(Cc3cccs3)C[C@H]1CN(CCOC)C2 | 5.13%
83 | CN(C)C[C@H]1OC[C@@H]2CN(C(=O)NCc3cccnc3)CC[C@@H]21 | 3.86%
84 | Cc1cnc(CNC(=O)[C@@H]2CC[C@@H]3[C@@H](CCN3Cc3ccco3)O2)cn1 | 0.296%
85 | O=c1c(S(=O)(=O)N2CCCCC2)cccn1Cc1cccnc1 | -2.56%
86 | Cc1cc(C)cc(C(=O)Nc2ccc(CC3CC(=O)NC3=O)cc2)c1 (centres undefined) | -3%
87 | CC(c1nc(C2CC2)no1)N1CCN(Cc2ccccc2)CC1 (centres undefined) | -5%
88 | Cc1nn(C)c2cn(CC(=O)N3CCN(c4ccccc4)CC3)nc12 | 6.94%

Row | SMILES | cytotoxicity at 10 µM
89 | Cc1cc(=O)n2nc(-c3cccs3)nc2n1CC(=O)NC(C)C | 12.7%
90 | Cc1cnn(CC2CCCN2C(=O)c2cccc3[nH]ncc23)c1 (centres undefined) | -10.8%
91 | Cc1c(C2CC2)n[nH]c1NC(=O)C1CCCN(C(=O)NCC(C)C)C1 (centres undefined) | 13.9%
92 | CCn1ccnc1CN1CCN(CC(O)c2ccco2)CC1 (centres undefined) | -4.57%
93 | CC(C1CCN(Cc2cccc(OC(F)F)c2)CC1)N1CCOCC1 (centres undefined) | -9.2%
94 | Cn1cnnc1SCC(=O)NC1CC(=O)N(CCc2cccc(Cl)c2)C1 (centres undefined) | 2.3%
95 | O=C(Nc1cccc(F)c1)N1CCC(CO)(Nc2ccccc2)CC1 | -5.04%
96 | Cc1nc2ccccn2c1CC(=O)N[C@@H]1CC[C@@H](N2CCCC2)[C@@H]1O | -12.4%
97 | Nc1ncccc1CN1C[C@@H](C(=O)O)[C@H](c2cccc(F)c2)C1 | -11.1%
98 | O=C(NCCc1cc(N2CCOCC2)nc(N2CCCC2)n1)C1CC1 | 6.8%
99 | CS(=O)(=O)N1C[C@H](NC(=O)c2ccno2)[C@@H]2OCCC[C@@H]21 | -112%
100 | CN(C)C(=O)c1ccc(OC2CCOCC2)cc1 | -2%
101 | Cc1noc([C@]23COC[C@H]2CN(C(=O)CN(C)C)C3)n1 | -104%
102 | COc1ccc(Cl)cc1CS(=O)(=O)CC(=O)NC(C)CCC(C)C (centres undefined) | 11%
103 | Cc1cccc(C(=O)N2CCc3c(CN(C)C)nn(C)c3C2)n1 | 3.61%
104 | CNS(=O)(=O)c1ccc(CNC(=O)c2cccc(C)n2)cc1 | 7.17%
105 | CN(C)C(=O)N1Cc2nnn(CC3CC3)c2C(COCC2CC2)C1 (centres undefined) | 8.26%
106 | COc1ncc(NCc2csc(-c3ccco3)n2)cc1C(N)=O | -17.9%
107 | Cc1cccc(OCC2CCCN(C(=O)CN(C)C3CCNCC3)C2)c1 (centres undefined) | -8.4%
108 | COCCN1CCO[C@@H]2CN(C(=O)Cc3ccc(F)cc3)CC[C@@H]2C1 | 7.07%
109 | CNc1cc(N2CCCC2CNCc2cccnc2C)ncn1 (centres undefined) | 0.759%
